This passage reports Emax and EC50 results from ChEMBL document CHEMBL1955801, “Synthesis, biological evaluation and molecular investigation of fluorinated peroxisome proliferator-activated receptors α/γ dual agonists” (Bioorg Med Chem, 2012).

Experiment [1] concerns the target T1, Peroxisome proliferator-activated receptor alpha (Homo sapiens) (UniProt Q07869).
T1 sequence (whole entry): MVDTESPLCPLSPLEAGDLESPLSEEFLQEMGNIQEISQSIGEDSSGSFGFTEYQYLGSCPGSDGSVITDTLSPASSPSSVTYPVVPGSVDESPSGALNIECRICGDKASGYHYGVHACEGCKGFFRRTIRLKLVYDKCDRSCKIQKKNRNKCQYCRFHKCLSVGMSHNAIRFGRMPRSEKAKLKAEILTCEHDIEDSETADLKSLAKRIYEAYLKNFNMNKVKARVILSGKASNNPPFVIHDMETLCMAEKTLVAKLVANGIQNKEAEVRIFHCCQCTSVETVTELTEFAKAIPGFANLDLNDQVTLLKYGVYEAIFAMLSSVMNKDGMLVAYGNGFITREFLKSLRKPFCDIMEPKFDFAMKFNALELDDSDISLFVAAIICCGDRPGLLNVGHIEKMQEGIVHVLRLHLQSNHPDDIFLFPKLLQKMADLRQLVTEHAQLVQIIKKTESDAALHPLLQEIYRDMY
The experiment in a line: Agonist activity at GAL4-tagged human PPARalpha ligand binding domain expressed in HepG2 cells assessed as transactivation after 20 hrs by beta-galactosidase reporter gene assay relative to Wy-14643. The format is cell-based. The gist of the method:
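HepG2 cells were grown in MEM with 10% heat-inactivated FBS and penicillin/streptomycin at 37 °C in 5% CO2. They were seeded at 10^5 cells/well in triplicate and calcium-phosphate transfected 24 h later with GAL4-PPARα LBD (30 ng), pGAL5TKpGL3 luciferase reporter (100 ng) and pCMVβgal (250 ng). Ligands were applied for 20 h. Luciferase was read with β-galactosidase measured alongside. Wy-14,643 was the reference. Experiments were repeated at least twice.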
For orientation: Reporter assays use an easily measured gene product as a stand-in for the process of interest.

The target in experiment [2] is T2, Peroxisome proliferator-activated receptor gamma (Homo sapiens) (UniProt P37231).
T2 sequence (whole entry): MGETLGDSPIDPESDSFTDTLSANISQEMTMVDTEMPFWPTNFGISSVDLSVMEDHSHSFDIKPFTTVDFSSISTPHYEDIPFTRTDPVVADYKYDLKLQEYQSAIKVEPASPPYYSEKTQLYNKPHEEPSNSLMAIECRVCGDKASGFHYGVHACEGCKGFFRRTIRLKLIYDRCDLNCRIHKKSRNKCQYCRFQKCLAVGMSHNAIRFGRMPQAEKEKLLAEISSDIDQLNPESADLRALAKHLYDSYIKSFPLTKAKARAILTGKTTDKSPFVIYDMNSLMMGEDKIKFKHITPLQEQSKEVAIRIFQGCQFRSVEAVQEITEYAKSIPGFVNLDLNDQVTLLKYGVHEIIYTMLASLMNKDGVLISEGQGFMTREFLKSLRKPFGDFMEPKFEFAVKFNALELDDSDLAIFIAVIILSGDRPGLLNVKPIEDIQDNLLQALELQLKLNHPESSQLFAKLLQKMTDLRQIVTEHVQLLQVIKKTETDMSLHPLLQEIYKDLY
The experiment is described as follows: Agonist activity at GAL4-tagged human PPARgamma ligand binding domain expressed in HepG2 cells assessed as transactivation after 20 hrs by beta-galactosidase reporter gene assay relative to pioglitazone. The format is cell-based. An outline of the steps: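 HepG2 cells were cultured in MEM with 10% heat-inactivated FBS at 37 °C in 5% CO2 and seeded at 10^5 cells/well in triplicate. After 24 h they were calcium-phosphate transfected with GAL4-PPARγ LBD (30 ng), pGAL5TKpGL3 luciferase reporter (100 ng) and pCMVβgal (250 ng). Cells were treated with ligands for 20 h. Luciferase and β-galactosidase activities were measured in extracts. Pioglitazone was the reference. Experiments were run at least twice.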

Experiment [3] concerns the target T3, Peroxisome proliferator-activated receptor alpha (Homo sapiens, UniProt Q07869).
T3 sequence (Q07869 whole entry): T1 sequence (whole entry)
The experiment in a line: Agonist activity at GAL4-tagged human PPARalpha ligand binding domain expressed in HepG2 cells assessed as transactivation after 20 hrs by beta-galactosidase reporter gene assay. It is filed as cell-based. The gist of the method: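 HepG2 cells were grown in MEM with 10% heat-inactivated FBS and penicillin/streptomycin at 37 °C in 5% CO2. They were seeded at 10^5 cells/well in triplicate and calcium-phosphate transfected 24 h later with GAL4-PPARα LBD (30 ng), pGAL5TKpGL3 luciferase reporter (100 ng) and pCMVβgal (250 ng). Ligands were applied for 20 h. Luciferase was read with β-galactosidase measured alongside. Experiments were repeated at least twice.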

Experiment [4] has as its target T4, Peroxisome proliferator-activated receptor gamma (Homo sapiens, UniProt P37231).
T4 sequence (P37231 whole entry): T2 sequence (whole entry)
The experiment is described as follows: Agonist activity at GAL4-tagged human PPARgamma ligand binding domain expressed in HepG2 cells assessed as transactivation after 20 hrs by beta-galactosidase reporter gene assay. The format is cell-based.

Experiment [5] has as its target T3, Peroxisome proliferator-activated receptor alpha. The experiment is described as follows: Agonist activity at GAL4-tagged human PPARalpha ligand binding domain expressed in HepG2 cells assessed as transactivation at 5 to 10 uM after 20 hrs by beta-galactosidase reporter gene assay. It is filed as cell-based.
Experiment [6] has as its target T1, Peroxisome proliferator-activated receptor alpha (Homo sapiens). The following applies: HepG2, 5 to 10 uM.
Experiment [7] concerns the target T4, Peroxisome proliferator-activated receptor gamma. The experiment in a line: Agonist activity at GAL4-tagged human PPARgamma ligand binding domain expressed in HepG2 cells assessed as transactivation at 5 to 10 uM after 20 hrs by beta-galactosidase reporter gene assay. It is filed as cell-based.
In experiment [8] the target is T2, Peroxisome proliferator-activated receptor gamma (Homo sapiens). The following applies: HepG2, 5 to 10 uM.

Molecules are shown by their SMILES. Calls of active or inactive are those of the source. No cut-off for these calls is given here.

As a reminder, the EC50 is the concentration giving half of the maximal effect. In the case of `O=C(O)[C@H](Cc1ccc(Cl)cc1)Oc1ccc(Cl)cc1F`, the Emax in experiment [1] turned out to be 76%; in experiment [2], 70%. Moreover, the EC50 was 1 µM in experiment [3] and 0.5 µM in experiment [4].
On the same counts, the results for `O=C(O)[C@H](Cc1ccccc1)Oc1cccc(C(F)(F)F)c1` are 71%, 44%, 9.8 µM and 15.9 µM.
`O=C(O)C(Cc1cccc(F)c1)Oc1ccccc1C(F)(F)F` (racemic): in experiment [2], the Emax came out at 20%. Besides, the EC50 in experiment [4] is 11.6 µM; in experiment [5] it was “Not Active”.
As to `O=C(O)[C@H](Cc1ccccc1)Oc1ccc(C(F)(F)F)cc1`, the values for the Emax in experiment [1] and in experiment [2] were 81% and 59%, respectively.
`O=C(O)C(Cc1ccc(Cl)cc1)Oc1ccc(Cl)cc1F` (racemic): the Emax in experiment [1] turned out to be 76%; in experiment [2], 69%. Besides, the EC50 is 1.4 µM in experiment [3] and 0.9 µM in experiment [4].
On the same counts, the results for `O=C(O)C(Cc1cccc(F)c1)Oc1ccc(Cl)cc1F` (racemic) are 101%, 83%, 4.5 µM and 2.4 µM.
Consider `O=C(O)C(Cc1ccccc1)Oc1cccc(F)c1` (racemic), for which the Emax in experiment [1] is 57%; in experiment [2], 33%. Further, the EC50 in experiment [3] was found to be 21 µM; in experiment [4], 41 µM.
As for `O=C(O)C(Cc1cccc(F)c1)Oc1ccc(Cl)cc1` (racemic), the Emax in experiment [1] was 65%; in experiment [2], 52%. Also, the EC50 in experiment [3] amounted to 5.1 µM; in experiment [4] it was 3.5 µM.
As to `O=C(O)C(Cc1ccccc1)Oc1ccc(Cl)c(C(F)(F)F)c1` (stereo not given), the Emax was 59% in experiment [1] and 21% in experiment [2]. Further, the EC50 is 2.5 µM in experiment [3] and 5.8 µM in experiment [4].
On the same counts, the results for `O=C(O)C(Oc1ccc(Cl)cc1F)c1ccc(Cl)cc1` (stereo not given) are 38%, 24%, 10.3 µM and 16.4 µM.
Take `O=C(O)C(Cc1ccccc1F)Oc1ccc(Cl)cc1` (racemic): the Emax in experiment [1] was 66%; in experiment [2], 59%. Also, the EC50 was 6.6 µM in experiment [3] and 4.9 µM in experiment [4].
As to `O=C(O)C(Cc1ccccc1)Oc1ccc(Cl)c(F)c1` (stereo not given), the values for the Emax in experiment [1] and in experiment [2] were 51% and 40%, respectively. The EC50 in experiment [3] was 6.5 µM; in experiment [4] it was 14.1 µM.
For `CCc1ccc(CCOc2ccc(CC3SC(=O)NC3=O)cc2)nc1` (stereo not given) [PIOGLITAZONE], the Emax result in experiment [6] is “inactive”. The EC50 entry in experiment [5] is on record as “Not Active”.
As for `O=C(O)C(Cc1ccccc1)Oc1ccccc1C(F)(F)F` (racemic), the Emax in experiment [2] was 13%. For the same compound, the EC50 in experiment [4] was 30 µM; in experiment [5], “Not Active”.
In the case of `Cc1cccc(Nc2cc(Cl)nc(SCC(=O)O)n2)c1C` [PIRINIXIC ACID], the EC50 entry in experiment [7] was “Not Active”. Moreover, the Emax result in experiment [8] was “inactive”.
Turning to `O=C(O)[C@H](Cc1ccccc1)Oc1ccc(F)cc1`, the Emax in experiment [1] was found to be 55%; in experiment [2], 58%. Moreover, the results for the EC50 in experiment [3] and in experiment [4] were 24.8 µM and 35.2 µM, respectively.
In the case of `O=C(O)C(Cc1ccccc1)Oc1ccccc1F` (racemic), the figures for the Emax in experiment [1] and in experiment [2] were 36% and 26%, respectively. Moreover, the values for the EC50 in experiment [3] and in experiment [4] were 22.3 µM and 19 µM, respectively.
As to `O=C(O)C(Oc1ccc(Cl)cc1F)c1ccccc1` (stereo not given), the Emax was 88% in experiment [1] and 11% in experiment [2]. The EC50 in experiment [3] stood at 19 µM; in experiment [4], 32 µM.
`O=C(O)C(Oc1cccc(C(F)(F)F)c1)c1ccc(Cl)cc1` (stereo not given): the Emax in experiment [2] came to 13%. Also, the Emax result in experiment [6] was “inactive”. For the same compound, the EC50 in experiment [4] is 10 µM; in experiment [5], “Not Active”.
Consider `O=C(O)C(Cc1ccc(F)cc1)Oc1ccc(Cl)cc1` (racemic), for which the values for the Emax in experiment [1] and in experiment [2] were 66% and 57%, respectively. The values for the EC50 in experiment [3] and in experiment [4] were 5.4 µM and 5.2 µM, respectively.
For `O=C(O)[C@H](Cc1ccccc1)Oc1ccc(Cl)cc1` the same measures were 90%, 77%, 4.9 µM and 9.6 µM.
With `O=C(O)[C@H](Cc1ccccc1)Oc1ccc(Cl)cc1F`, the Emax in experiment [1] worked out at 101%; in experiment [2] it was 84%. Besides, the figures for the EC50 in experiment [3] and in experiment [4] were 2.2 µM and 2.5 µM, respectively.
